Data taken from ChEMBL document CHEMBL1143019, “Hybrid molecules of estrone: new compounds with potential antibacterial, antifungal, and antiproliferative activities” (2007).
Converted amounts (≈) assume the structure as drawn.

Key:
[1] = test system: Mycobacterium avium; test: Antimicrobial activity against Mycobacterium avium My 330/88 after 14 days; assay type: functional; details: 336 h
[2] = test system: Candida albicans; test: Antifungal activity against Candida albicans ATCC 44859 after 48 hrs; assay type: functional; details: ATCC 44859, 48 h
In short: (§1)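 Modified NCCLS M27-A broth microdilution with clinical isolates subcultured on Sabouraud dextrose agar. Suspensions diluted 1:50 in RPMI 1640 to give a final inoculum of 0.5–2.5×10³ CFU/mL for yeasts or 0.5–5×10⁴ CFU/mL for molds. The RPMI had L-glutamine, no bicarbonate, and 0.165 M MOPS to pH 7.0. Twofold dilutions from 250 to 0.49. Plates held at 35 °C, humid, without agitation. MIC is the lowest concentration giving ≥80% inhibition versus drug-free control, read at 24 and 48 h.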

[3] = test system: Mycobacterium kansasii; test: Antimicrobial activity against Mycobacterium kansasii My 235/80 after 14 days; assay type: functional; details: 336 h
In short: (§2)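 Run in Šula semisynthetic liquid medium containing bovine serum. Compounds added as DMSO solutions at final concentrations of […]. Each strain was also inoculated onto Löwenstein–Jensen medium to control inoculum sterility and growth.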

[4] = test system: Candida tropicalis; test: Antifungal activity against Candida tropicalis 156 after 48 hrs; assay type: functional; in short: as §1
[5] = test system: Trichophyton benhamiae; test: Antifungal activity against Trichophyton mentagrophytes 445 after 120 hrs; assay type: functional, Arthroderma benhamiae
In short: (§3)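 Same modified M27-A microdilution with the mold inoculum of 0.5–5×10⁴ CFU/mL. Medium was RPMI 1640 with L-glutamine, no bicarbonate, and 0.165 M MOPS at pH 7.0. Twofold dilutions from 250 to 0.49. Incubated at 35 °C in a humid atmosphere.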

[6] = test system: Mycobacterium kansasii; test: Antimicrobial activity against Mycobacterium kansasii My 6509/96 after 14 days; assay type: functional; details: 336 h; in short: as §2
[7] = test system: Mycobacterium tuberculosis; test: Antimicrobial activity against Mycobacterium tuberculosis My 331/88 after 21 days; assay type: functional; details: 504 h
[8] = test system: Lichtheimia corymbifera; test: Antifungal activity against Absidia corymbifera 272 after 24 hrs; assay type: functional; in short: as §1
[9] = test system: Mycobacterium kansasii; test: Antimicrobial activity against Mycobacterium kansasii My 235/80 after 21 days; assay type: functional; details: 504 h; in short: as §2
[10] = test system: K562; test: Antiproliferative activity against human K562 cells after 72 hrs; assay type: functional; details: K562, 72 h
In short: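 About 10,000 suspension cells per well in RPMI 1640 with 10% heat-inactivated FBS and penicillin/streptomycin, without HEPES. Exposed to 10 concentrations for 72 h at 37 °C in humidified 5% CO₂. Wells diluted 1:50 in CASYTON and counted electronically, each result the mean of three successive counts. GI50 is where the concentration–response curve crosses 50% of control cell count.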

[11] = test system: Mycobacterium kansasii; test: Antimicrobial activity against Mycobacterium kansasii My 235/80 after 7 days; assay type: functional; details: 168 h; in short: as §2
[12] = test system: Mycobacterium kansasii; test: Antimicrobial activity against Mycobacterium kansasii My 6509/96 after 21 days; assay type: functional; details: 504 h; in short: as §2
[13] = test system: Aspergillus fumigatus; test: Antifungal activity against Aspergillus fumigatus 231 after 48 hrs; assay type: functional; in short: as §1
[14] = test system: Nakaseomyces glabratus; test: Antifungal activity against Candida glabrata 20/I after 48 hrs; assay type: functional; in short: as §1
[15] = test system: Pichia kudriavzevii; test: Antifungal activity against Candida krusei E28 after 24 hrs; assay type: functional; in short: as §1
[16] = test system: Mycobacterium kansasii; test: Antimicrobial activity against Mycobacterium kansasii My 6509/96 after 7 days; assay type: functional; details: 168 h; in short: as §2
[17] = test system: Trichophyton benhamiae; test: Antifungal activity against Trichophyton mentagrophytes 445 after 72 hrs; assay type: functional, Arthroderma benhamiae; in short: as §3
[18] = test system: Aspergillus fumigatus; test: Antifungal activity against Aspergillus fumigatus 231 after 24 hrs; assay type: functional; in short: as §1
[19] = test system: Trichosporon beigelii; test: Antifungal activity against Trichosporon beigelii 1188 after 48 hrs; assay type: functional; in short: as §1
[20] = test system: Candida tropicalis; test: Antifungal activity against Candida tropicalis 156 after 24 hrs; assay type: functional; in short: as §1
[21] = test system: L929; test: Antiproliferative activity against mouse L929 cells after 72 hrs; assay type: functional; details: L929, 72 h
In short: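 About 10,000 adherent cells per well in RPMI 1640 with 10% heat-inactivated FBS and penicillin/streptomycin, without HEPES. Exposed to 10 concentrations for 72 h at 37 °C in humidified 5% CO₂. Monolayers fixed with glutaraldehyde, stained 15 min with 0.05% methylene blue, and eluted with 0.33 N HCl; OD read at 630 nm. GI50 derived from dose–response curves relative to control.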

[22] = test system: Trichosporon beigelii; test: Antifungal activity against Trichosporon beigelii 1188 after 24 hrs; assay type: functional; in short: as §1
[23] = test system: Nakaseomyces glabratus; test: Antifungal activity against Candida glabrata 20/I after 24 hrs; assay type: functional; in short: as §1
[24] = test system: Lichtheimia corymbifera; test: Antifungal activity against Absidia corymbifera 272 after 48 hrs; assay type: functional; in short: as §1
[25] = test system: Candida albicans; test: Antifungal activity against Candida albicans ATCC 44859 after 24 hrs; assay type: functional; details: ATCC 44859, 24 h; in short: as §1
[26] = test system: Mycobacterium tuberculosis; test: Antimicrobial activity against Mycobacterium tuberculosis My 331/88 after 14 days; assay type: functional; details: 336 h
[27] = test system: Mycobacterium avium; test: Antimicrobial activity against Mycobacterium avium My 330/88 after 21 days; assay type: functional; details: 504 h
[28] = test system: Pichia kudriavzevii; test: Antifungal activity against Candida krusei E28 after 48 hrs; assay type: functional; in short: as §1
[29] = test system: HeLa; test: Cytotoxicity against human HeLa cells after 72 hrs; assay type: functional; details: for CC50: Homo sapiens, HeLa, 72 h
In short: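 About 10,000 cells per well in RPMI 1640 were preincubated 48 h without compound. The 10 test concentrations were then applied onto the monolayers and incubated 72 h at 37 °C in humidified 5% CO₂. Monolayers fixed with glutaraldehyde, stained with 0.05% methylene blue, and eluted with 0.33 N HCl; optical density measured at 630 nm.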

[30] = test system: Mycolicibacterium aurum; test: Antimicrobial activity against Mycobacterium aurum SB 66 after 24 hrs by micro-broth dilution method; assay type: functional
In short: (§4)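 Microbroth dilution per NCCLS guidelines. Bacteria grown overnight at 37 °C in Mueller–Hinton broth. Compound solution serially diluted twofold in MHB, then wells inoculated to a final 5×10⁵ CFU/mL. Incubated 24 h at 37 °C. MIC (µg/mL) read on an automatic plate reader as the lowest dilution allowing no visible growth.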

[31] = test system: Mycolicibacterium vaccae; test: Antimicrobial activity against Mycobacterium vaccae 10670 after 24 hrs by micro-broth dilution method; assay type: functional; in short: as §4
[32] = test system: Staphylococcus aureus; test: Antibacterial activity against Staphylococcus aureus SG 511 after 24 hrs by micro-broth dilution method; assay type: functional; details: SG 511, 24 h; in short: as §4
[33] = test system: Staphylococcus aureus; test: Antibacterial activity against methicillin-resistant Staphylococcus aureus 994/93 after 24 hrs by micro-broth dilution method; assay type: functional
In short: (§5)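 Broth microdilution per NCCLS in Mueller–Hinton broth. Overnight cultures grown at 37 °C. Compound serially diluted twofold, then wells inoculated to a final 5×10⁵ CFU/mL. Plates held at 37 °C for 24 h. MIC (µg/mL) read on an automatic plate reader as the lowest dilution with no visible growth.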

[34] = test system: Mycolicibacterium fortuitum; test: Antimicrobial activity against Mycobacterium fortuitum Borstel after 24 hrs by microbroth dilution method; assay type: functional; in short: as §4
[35] = test system: Staphylococcus aureus; test: Antibacterial activity against methicillin-resistant Staphylococcus aureus 134/94 after 24 hrs by microbroth dilution method; assay type: functional; in short: as §5
[36] = test system: Micrococcus luteus; test: Antibacterial activity against Micrococcus luteus ATCC 10240 after 24 hrs by microbroth dilution method; assay type: functional; details: ATCC 10240, 24 h; in short: as §4
[37] = test system: Enterococcus faecalis; test: Antibacterial activity against Enterococcus faecalis 1528 after 24 hrs by micro-broth dilution method; assay type: functional; in short: as §4
[38] = test system: Mycolicibacterium smegmatis; test: Antimicrobial activity against Mycobacterium smegmatis SG 987 after 24 hrs by micro-broth dilution method; assay type: functional; in short: as §4

SMILES | MIC [1] [µM] | MIC [2] [µM] | MIC [3] [µM] | MIC [5] [µM] | MIC [6] [µM] | MIC [7] [µM] | MIC [9] [µM] | GI50 [10] [µg/mL] | MIC [11] [µM] | MIC [12] [µM] | MIC [14] [µM] | MIC [16] [µM] | MIC [19] [µM] | GI50 [21] [µg/mL] | MIC [24] [µM] | MIC [26] [µM] | MIC [27] [µM] | MIC [28] [µM] | CC10 [29] [µg/mL] | CC50 [29] [µg/mL] | other results
Clc1ccc(-n2nnnc2SCc2ccccc2)cc1Cl | 62.5 (≈ 21.1 µg/mL) | > 250 | 16 (≈ 5.4 µg/mL) | 125 (≈ 42.2 µg/mL) | 32 (≈ 10.8 µg/mL) | 32 (≈ 10.8 µg/mL) | 32 (≈ 10.8 µg/mL) | > 50 | 8 (≈ 2.7 µg/mL) | 62.5 (≈ 21.1 µg/mL) | > 250 | 16 (≈ 5.4 µg/mL) | > 250 | 19.1 (≈ 56.6 µM) | > 250 | 16 (≈ 5.4 µg/mL) | 125 (≈ 42.2 µg/mL) | > 250 | 9.9 (≈ 29.4 µM) | 48.6 (≈ 144 µM) | MIC [4]: > 250 µM; MIC [8]: > 250 µM; MIC [13]: > 250 µM; MIC [15]: > 250 µM; MIC [17]: 125 µM (≈ 42.2 µg/mL); MIC [18]: 250 µM (≈ 84.3 µg/mL); MIC [20]: > 250 µM; MIC [22]: > 250 µM; MIC [23]: > 250 µM; MIC [25]: > 250 µM
Clc1ccc(CSc2ccncc2)cc1 | 62.5 (≈ 14.7 µg/mL) |  | 62.5 (≈ 14.7 µg/mL) |  | 62.5 (≈ 14.7 µg/mL) | 62.5 (≈ 14.7 µg/mL) | 62.5 (≈ 14.7 µg/mL) | 19.8 (≈ 84 µM) | 32 (≈ 7.54 µg/mL) | 62.5 (≈ 14.7 µg/mL) |  | 32 (≈ 7.54 µg/mL) |  | 21.2 (≈ 89.9 µM) |  | 32 (≈ 7.54 µg/mL) | 62.5 (≈ 14.7 µg/mL) |  | 8.6 (≈ 36.5 µM) | 16.3 (≈ 69.1 µM) | MIC [30]: 12.5 µg/mL (≈ 53 µM); MIC [31]: 25 µg/mL (≈ 106 µM); MIC [32]: 50 µg/mL (≈ 212 µM); MIC [33]: 100 µg/mL (≈ 424 µM); MIC [34]: 12.5 µg/mL (≈ 53 µM); MIC [35]: > 100 µg/mL; MIC [36]: 50 µg/mL (≈ 212 µM); MIC [37]: 100 µg/mL (≈ 424 µM); MIC [38]: 25 µg/mL (≈ 106 µM)
Cc1ccc(CSc2cc[n+](CCCCCCCOc3ccc4c(c3)CC[C@@H]3[C@@H]4CC[C@]4(C)C(=O)CC[C@@H]34)cc2)cc1.[Br-] | 8 | 3.9 | 16 | 7.8 | 16 | 8 | 16 | 13.1 | 16 | 16 | 7.8 | 16 | 7.8 | 3.5 | 15.6 | 4 | 8 | 7.8 | 1 | 1.9 | MIC [30]: 3.12 µg/mL; MIC [31]: 1.56 µg/mL; MIC [32]: 1.56 µg/mL; MIC [33]: 3.12 µg/mL; MIC [34]: 6.25 µg/mL; MIC [35]: 3.12 µg/mL; MIC [36]: 0.8 µg/mL; MIC [37]: 3.12 µg/mL; MIC [38]: 6.25 µg/mL
